# Screens: PubChem BioAssay, several laboratories
# Compounds with a hit are over-represented: about 1.4% of the library has one in this group of screens.
# Yeast superoxide: yeast age-related superoxide inhibition as caloric restriction mimetic; S. cerevisiae aged cells, superoxide DHE fluorescence; hits give low values; AID 2690; hit rate 0.18% among 330,000; superoxide response (% of plate mean), % at 10 µM;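 active = superoxide response under a set limit, about three screen SD below normal, cut at about 65% in these data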;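 also: yeast aged for seven days with compound at 30 °C before DHE staining; 100% = average MFI of all compound-treated wells on the plate with controls excluded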
# Efflux pump mplx: antifungal efflux pump inhibition, Nile Red retention; S. cerevisiae Candida pump triplex; inhibition, % at 10 µM; hit rate 0.44% among 330,000; AID 485275;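 active = plate passing quality check with inhibition over a set limit, or well fluorescence over plate mean plus 4 SD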;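 also: Nile Red retained in pooled yeast measured as flow cytometry median fluorescence; 0% = buffer negative control and 100% = Enniatin B positive control; higher means more Nile Red kept so more efflux inhibition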
# Tb MetRS inh: Trypanosoma brucei MetRS inhibition; inhibition, % at 11.9 µM; purified T. brucei MetRS, ATP depletion, Kinase-Glo luminescence; hit rate 0.4% among 360,000;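 active = inhibition above a per-plate cutoff of the control wells' mean inhibition plus 3 SD, cut at about 5.5% in these data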;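 also: 0% = DMSO wells median and 100% = median of wells with control inhibitor compound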
#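 technique = Kinase-Glo luminescence, ATP depletion format | system = purified MetRS (methionyl-tRNA synthetase) enzyme from Trypanosoma brucei | timing = 15 min preincubation, 2 h reaction, all 25 °C | evaluation = percent inhibition versus plate control medians | dosing = single dose, 11.9 µM final nominal, 0.9% final DMSO | also added = substrates ATP, L-methionine and bulk Escherichia coli tRNA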
# IDE inh: inhibits human insulin-degrading enzyme in HEK cells; inhibition, % at 5.59 µM; hit rate 0.41% among 320,000; FAbetaB cleavage, fluorescence polarization; P14735;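 active = percent inhibition above the average of all tested compounds plus 3 SD, set per screening campaign, cut at about 16% in these data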;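 also: IDE supplied by intact live HEK cells; FP after avidin binding of uncleaved biotin substrate so inhibition keeps polarization high; 0% = DMSO wells and 100% = 60 µM reference IDE inhibitor Ii1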
# Target sequence (P14735 whole entry, looked up): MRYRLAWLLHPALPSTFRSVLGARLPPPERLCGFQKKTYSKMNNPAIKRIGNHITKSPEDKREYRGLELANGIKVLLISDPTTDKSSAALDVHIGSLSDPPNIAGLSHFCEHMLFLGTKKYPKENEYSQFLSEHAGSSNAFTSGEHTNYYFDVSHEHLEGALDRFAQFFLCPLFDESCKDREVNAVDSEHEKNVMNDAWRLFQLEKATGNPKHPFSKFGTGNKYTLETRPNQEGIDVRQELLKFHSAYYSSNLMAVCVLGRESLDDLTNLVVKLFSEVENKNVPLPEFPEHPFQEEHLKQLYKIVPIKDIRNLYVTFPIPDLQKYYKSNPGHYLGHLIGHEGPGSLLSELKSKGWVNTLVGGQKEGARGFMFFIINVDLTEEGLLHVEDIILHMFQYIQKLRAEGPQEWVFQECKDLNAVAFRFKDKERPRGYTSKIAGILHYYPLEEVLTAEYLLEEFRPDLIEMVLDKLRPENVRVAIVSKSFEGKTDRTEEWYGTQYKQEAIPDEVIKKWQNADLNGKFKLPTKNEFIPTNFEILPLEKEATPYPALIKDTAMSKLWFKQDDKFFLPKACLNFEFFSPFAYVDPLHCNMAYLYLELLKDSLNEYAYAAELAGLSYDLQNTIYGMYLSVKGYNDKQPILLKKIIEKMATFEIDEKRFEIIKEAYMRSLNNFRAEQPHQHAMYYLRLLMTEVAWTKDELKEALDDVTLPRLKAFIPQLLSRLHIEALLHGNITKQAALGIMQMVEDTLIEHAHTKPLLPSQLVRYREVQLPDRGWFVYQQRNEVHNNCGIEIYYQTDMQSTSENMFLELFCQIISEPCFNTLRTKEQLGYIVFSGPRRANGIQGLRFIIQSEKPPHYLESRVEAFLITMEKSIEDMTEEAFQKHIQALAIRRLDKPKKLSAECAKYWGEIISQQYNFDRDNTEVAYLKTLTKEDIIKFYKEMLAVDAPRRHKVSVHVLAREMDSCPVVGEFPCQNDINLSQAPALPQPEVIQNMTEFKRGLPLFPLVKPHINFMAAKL
# HDAC3 inhib: blocks human histone deacetylase 3; AID 2718; hit rate 0.15% among 320,000; recombinant HDAC3, fluorogenic peptide/trypsin coupled, fluorescence; inhibition, % at 8.3 µM; O15379; in the data active = inhibition above about 26%, passing the limit was not always enough
# IDE cell activ: activators of human insulin-degrading enzyme in cells; P14735; HEK cells, FAbeta-B cleavage, fluorescence polarization; 0% vehicle, 100% cell-free pure enzyme wells; activation, % at 5.96 µM; hit rate 0.073% among 340,000; AID 493087;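 active = activation above the mean of all tested compounds plus 3 SD, set per screening campaign, cut at about 17% in these data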
# CR mimetic CP: yeast aging superoxide inhibition, cherry pick confirmation; shares compounds with Yeast superoxide; hit rate 1% among 850; AID 434994; superoxide response (% of plate), % at 10 µM; S. cerevisiae aging, superoxide DHE fluorescence; hits give low values;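 active = superoxide signal below 65% of the plate average of sample wells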;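 also: cells aged with compound for 7 days at 30 degrees C before staining; 100% equals mean DHE fluorescence of all compound wells on the plate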
# DHE counter: counter-screen for compounds affecting DHE oxidation and fluorescence in yeast; shares compounds with Yeast superoxide; S. cerevisiae BY4741, flow cytometry; hits give low values; AID 435000; 850 tested, under 10 active; fluorescence response, % at 10 µM;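 active = fluorescence response below 15%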;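 also: percent of the mean fluorescence averaged over all compound wells on the plate; lower means stronger quenching of DHE signal or ROS scavenging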
# * hit, by the source's call; · = not tested or not shown; ! = not confirmed by another sample.
SMILES,Yeast superoxide,Efflux pump mplx,Tb MetRS inh,IDE inh,HDAC3 inhib,IDE cell activ,CR mimetic CP,DHE counter
Cc1ccccc1OCC(=O)OCn1nnc2ccccc2c1=O,64.6*,0.1,-0.9,-2.5,-0.4,5.2,108.7,102.1
CC(C)CN1C(=O)C(=O)N(CC(=O)N2CCN(c3ccccc3)CC2)C1=O,105.2,0.0,-0.2,0.2,·,0.8,·,·
O=C(Nc1ccc2c(c1)CCCN2C(=O)c1ccco1)c1cc([N+](=O)[O-])ccc1Cl,101.2,0.1,-0.2,-8.6,-10.1,4.8,·,·
COc1ccc(-c2nc3ccccc3c(=O)n2O)cc1,61.2*,-0.6,-0.5,4.7,1.7,1.4,92.0,86.1
O=C(NCc1ccco1)c1nn(-c2ccccc2)c(=O)c2ccccc12,62.5*,-0.1,-1.0,-0.5,5.2,0.3,89.9,107.4
NC(=O)CC1C(=O)N(c2ccc(Cl)cc2)C(=S)N1NC(=O)c1cccc(F)c1 (stereo unspecified),20.9*,0.8,-1.0,1.5,5.7,7.6,98.8,106.8
COc1ccccc1-c1nnc(NC(=O)c2ccc(S(=O)(=O)N(C)CC3CCCO3)cc2)o1 (stereo unspecified),94.2,-0.1,-0.2,2.3,4.7,0.3,94.2,96.2
Cc1cc(O)c(/C=N/OCc2ccc(Cl)cc2Cl)c(=O)o1,90.7,-0.1,-1.2,-3.1,4.4,5.3,·,·
CCOc1cc(C)c(S(=O)(=O)N2CCCC2)cc1C,64.5*,0.0,-0.5,-0.2,1.8,0.3,88.8,105.9
Cc1ccc(S(=O)(=O)N2CCN(C(=O)C3CCCO3)CC2)cc1C (stereo unspecified),102.6,0.0,-0.3,-9.1,4.9,2.8,·,·
NNC(=O)Cn1c(-c2ccccc2)cc2ccccc21,103.6,1.1,0.2,7.9,-0.2,1.4,·,·
O=C(C[C@H]1CC[C@@H]2[C@H](COC[C@@H](O)CN2Cc2ccc(Cl)cc2)O1)NCCc1ccccc1,·,·,-0.5,·,·,·,·,·
Cc1ccc(-n2c(SCC(=O)N3CCOCC3)nnc2-c2cccnc2)cc1,110.3,0.0,-1.2,8.0,-2.9,-2.0,·,·
CC(C)COc1ccc(C(=O)OCC(=O)N(C)CC(=O)Nc2ccc(F)cc2)cc1,116.6,-0.2,-0.3,3.8,-0.9,3.9,·,·
COC(=O)c1ccc2cc(C)cc(C)c2n1,·,·,0.5,·,·,·,·,·
Cc1ccc2[nH]c3c(Cl)ncnc3c2c1,102.5,-0.3,2.7,3.4,-5.5,·,·,·
O=C(COC(=O)c1cc(S(=O)(=O)N2CCOCC2)cs1)c1ccccc1,64.5*,0.1,-0.4,-2.1,1.6,4.4,108.5,111.9
COC1=CC(=O)C=C(OC)C1(O)CC(C)=O,·,·,-1.4,·,·,0.1,·,·
COc1cccc(OC)c1C(=O)NC(=S)Nc1ccc2c(c1)C(=O)N(C)C2=O,96.6,-0.2,-0.1,-2.3,2.6,2.7,·,·
Cc1cccc(C)c1NC(=O)COC(=O)CCc1c[nH]c2ccccc12,85.6,-0.1,-0.4,4.4,-6.2,4.7,·,·
Cc1cc(C(=O)Nc2sc3c(c2C#N)CCC3)no1,89.7,-0.2,-0.7,-0.9,-2.8,-3.0,·,·
Cc1onc(-c2c(F)cccc2Cl)c1C(=O)NC1CCCCCC1,89.3,0.1,-0.5,0.1,-5.3,-4.9,·,·
O=C(Nc1cccnc1)c1ccc(F)c(S(=O)(=O)N2CCOCC2)c1,91.8,0.5,-0.2,-2.6,0.0,4.7,·,·
COc1ccc(Cn2c(C)nc3c(c2=O)c2nc4ccccc4nc2n3Cc2ccco2)cc1,·,·,0.0,·,·,-2.8,·,·
COc1ccc(S(=O)(=O)N2CCCC2)cc1C(C)C,97.2,0.0,-0.1,0.5,3.0,6.3,104.4,88.8
SMILES,Yeast superoxide,Efflux pump mplx,Tb MetRS inh,IDE inh,HDAC3 inhib,IDE cell activ,CR mimetic CP,DHE counter
O=C(CSc1nnc2ccccn12)Nc1ccccc1[N+](=O)[O-],·,·,-0.3,·,·,·,·,·
O=C(NC(Cc1ccccc1)C(=O)O)/C(=C/c1ccccc1)NC(=O)c1ccccc1 (stereo unspecified),64.6*,0.3,-0.4,-4.6,-0.8,6.3,106.6,99.0
CN(C)c1ccc(C=C2C=C(c3ccccc3)OC2=O)cc1,·,·,-0.1,·,·,·,·,·
COc1ccc(OC)c(-n2nnnc2SCC(=O)NCCc2ccccc2)c1,52.6*,-0.1,-0.5,5.3,-2.7,1.9,113.7,114.0
Nc1c([N+](=O)[O-])cc2c3c(cccc13)CC2,·,·,-0.7,·,·,·,·,·
CC(C)(C)n1nc(-c2ccc(F)cc2)c2c(N)ncnc21,32.0*,-0.4,-0.1,6.5,-4.3,5.8,72.3,93.1
O=C(Nc1ccc(F)c(F)c1)c1ccc(F)c(S(=O)(=O)N2CCOCC2)c1,56.0*,0.1,·,5.0,-4.1,·,120.4,110.0
CC(C)(C)n1nc(-c2ccc(Cl)cc2)c2c(N)ncnc21,49.6*,0.1,-0.7,8.9,4.8,4.9,55.8*,92.5
CC(C)OC(=O)CSc1nnc(-c2ccc(Cl)cc2Cl)o1,107.3,0.0,-0.1,5.8,5.3,-2.7,92.6,91.8
CCOC(=O)N1CCN(Cc2nc(-c3cccc(C)c3)no2)CC1,64.0*,-0.1,0.2,4.8,-2.0,-5.2,110.3,108.9
C=CC[C@@H](CC(=O)NCCO)C(=O)NCCOC(=O)[C@@H](CC=C)Cc1ccc(F)cc1,100.0,-0.2,-2.3,-0.1,-6.0,-0.2,·,·
Cc1cc(SCC(=O)N/N=C/c2ccccc2C(=O)O)c(C)cc1Br,99.3,0.1,-1.3,1.4,2.7,4.3,·,·
O=C(Nc1ccc(Cl)c(Cl)c1)Nc1ccc(N2CCCC2)c(S(=O)(=O)Nc2ccccc2Cl)c1,100.6,-1.5,0.0,0.5,-2.6,1.6,·,·
Cc1cc(NC(=O)CSc2nnc(CNC(=O)c3c(F)cccc3F)o2)no1,99.1,-0.1,-0.3,-2.4,-2.8,6.9,·,·
N#Cc1ccc(Cl)cc1NC(=O)CNCc1cccs1,63.4*,3.9,0.1,-1.4,-0.8,0.4,95.8,92.6
CCN1CCCc2cc(CN(CCN3CCOCC3)C(=S)Nc3ccccc3C)ccc21,61.0*,0.1,2.4,2.0,-5.1,0.7,104.7,101.1
CCn1c(C)cc2c(c1=O)C(c1ccncc1)C(C#N)=C(N)O2 (stereo unspecified),117.9,0.0,-0.9,0.6,-10.0,-1.3,·,·
COc1ccc(/C=C2\SC(N)=NC2=O)cc1,98.8,0.0,1.0,·,1.0,6.6,·,·
CC(C)NC(=O)NC(=O)CN1C(=O)NC(Cc2c[nH]c3ccccc23)C1=O (stereo unspecified),98.6,0.1,0.6,-6.0,-4.5,1.3,·,·
COc1ccc(OC(=O)c2cccnc2)cc1,83.0,-0.1,0.0,2.9,-5.0,0.8,·,·
CN(C)S(=O)(=O)N1CCN(c2cccc(Cl)c2)CC1,64.3*,0.1,0.3,1.8,-1.2,-1.3,108.8,89.4
O=C1CC(=C2c3ccccc3-c3ccccc32)C(=O)N1CCCCN1CCN(c2ccccc2)CC1,14.6*,0.1,-0.4,0.6,2.7,-4.2,97.2,94.1
